ChEMBL document CHEMBL1131072, “Synthesis, physicochemical properties, and evaluation of N-substituted-2-alkyl-3-hydroxy-4(1H)-pyridinones” (J Med Chem, 1998)

What was measured:
[1] = Partition coefficient (logD7.4); format: physicochemical; settings: octanol/water, pH 7.4
Procedure, shortened: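 Shake-flask used a 100:1 or 1:100 phase ratio, 1 h stirring, centrifugation, and aqueous absorbance, repeated at least four times. Fe complexes were made at 10:1 ligand:Fe (10^-3/10^-4 M) and read at 460 nm. Reported as mean ± SD.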

Rattus norvegicus [2] = assay: The amount iron excretion in the bile duct-cannulated rats when iron chelator administered subcutaneously at dose 142 mg/kg; format: functional; settings: route subcutaneous
Procedure, shortened: (§1)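 Non-iron-overloaded male Fischer rats (200–240 g) with bile-duct cannulas in metabolic cages. Control bile/urine was collected for 3 h; chelator was then given subcutaneously or by gavage. Bile was collected in 3-h fractions over 24 h, plus 24-h urine. Iron was measured by bathophenanthroline colorimetry (TCA/HCl, 65 °C 4 h, A535) against iron standards after blank subtraction.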

Rattus norvegicus [3] = assay: The amount iron excretion in the bile duct-cannulated rats when iron chelator administered orally at dose 142 mg/kg; format: functional; settings: route oral; procedure, shortened: as §1
[4] = Compound was tested for equilibrium constants (pKa1) spectrophotometrically.; format: physicochemical; settings: read-out: pKa1
Procedure, shortened: (§2)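 The UV/vis spectrum was recorded alongside each potentiometric titration step: 0.1 M KCl, HCl-acidified, titrated with 0.2 M KOH at 25 ± 0.5 °C under argon. Spectral data were fitted with TITRFIT (modified NONLIN) to give pKa, accurate to ±0.02 pH unit.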

[5] = Spectrophotometric values of pKa2 and pKa3
[6] = Compound was tested for equilibrium constants (pKa1) potentiometrically; format: physicochemical; settings: read-out: pKa1
Procedure, shortened: (§3)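 Potentiometric titration in 0.1 M KCl (25 mL), acidified with 0.2 M HCl and titrated with 0.2 M KOH in 0.01-mL increments. Run at 25 ± 0.5 °C under argon, with the electrode zero set by a blank titration (Gran's plot). Data were fitted with TITRFIT; pKa accuracy ±0.02 pH unit.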

[7] = Compound was determined for their affinity constants(log K3) with Fe(III) complex.; format: ADME
Procedure, shortened: (§4)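 Stepwise constants K1, K2 and K3 came from simultaneous spectrophotometric/potentiometric pH titrations of ligand with iron(III). Parameters were obtained by global optimization over titrations at several ligand and iron(III) concentrations, using the Fe3+/L− stepwise model (FeL2+, FeL2+, FeL3).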

[8] = Compound was tested for equilibrium constants (pKa3) of the (carboxyalkyl) pyridinone corresponds to the […] function potentiometrically; format: physicochemical; settings: read-out: pKa3; procedure, shortened: as §3
[9] = Compound was determined for their affinity constants(log K1) with Fe(III) complex.; format: ADME
Procedure, shortened: (§5)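 Stepwise Fe(III) stability constants (K1, K2, K3) came from simultaneous spectrophotometric/potentiometric pH titrations of ligand with iron(III) at several ligand and Fe(III) concentrations. Parameters were fitted by global optimization, and spectra were followed across pH.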

[10] = Compound was tested for equilibrium constants (pKa3) of the (carboxyalkyl) pyridinone corresponds to the […] function spectrophotometrically..; format: physicochemical; settings: read-out: pKa3; procedure, shortened: as §2
[11] = Potentiometric values of pKa2 and pKa3
[12] = Compound was determined for their affinity constants(log K2) with Fe(III) complex.; format: ADME; procedure, shortened: as §4
[13] = Compound was determined for their EDTA competition value(log beta3) of affinity constants.; format: ADME
Procedure, shortened: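 Spectrophotometric competition against EDTA on an automated titration system. The iron(III) complex was prepared at 5:1 ligand:Fe molar ratio in 0.1 M MOPS, pH 7.4, then titrated with EDTA. Spectral data were fitted in COMPT1 to give log β3, accurate to ±0.02 log unit.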

Rattus norvegicus [14] = assay: The amount iron excretion in the bile duct-cannulated rats when iron chelator administered orally at dose 132 mg/kg; format: functional; settings: route oral; procedure, shortened: as §1
Rattus norvegicus [15] = assay: The amount iron excretion in the bile duct-cannulated rats when iron chelator administered subcutaneously at dose 132 mg/kg; format: functional; settings: route subcutaneous; procedure, shortened: as §1
[16] = Compound was tested for equilibrium constants (pKa2) of the (hydroxyalkyl)pyridinone corresponds to the 3-hydroxy function spectrophotometrically..
[17] = Compound was tested for equilibrium constants (pKa2) of the (hydroxyalkyl)pyridinone corresponds to the 3-hydroxy function potentiometrically
Rattus norvegicus [18] = assay: The amount iron excretion in the bile duct-cannulated rats when iron chelator administered subcutaneously.; format: functional; procedure, shortened: as §1
Rattus norvegicus [19] = assay: The dose of the iron chelator administered in the bile duct-cannulated rats.; format: functional; procedure, shortened: as §1
Rattus norvegicus [20] = assay: The amount iron excretion in the bile duct-cannulated rats when iron chelator administered orally.; format: functional; procedure, shortened: as §1
Rattus norvegicus [21] = assay: The amount iron excretion in the bile duct-cannulated rats when iron chelator administered subcutaneously at dose 122 mg/kg; format: functional; settings: route subcutaneous; procedure, shortened: as §1
Rattus norvegicus [22] = assay: The amount iron excretion in the bile duct-cannulated rats when iron chelator administered orally at dose 122 mg/kg; format: functional; settings: route oral; procedure, shortened: as §1
Rattus norvegicus [23] = assay: The amount iron excretion in the bile duct-cannulated rats when iron chelator administered orally at dose 100 mg/kg; format: functional; settings: route oral
Procedure, shortened: (§6)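 Male Fischer rats (200–240 g), non-iron-overloaded and bile duct-cannulated, were kept in metabolic cages. Control bile and urine were collected for 3 h, then compound was given (subcutaneously or by gavage). Bile was collected at 3-h intervals over 24 h, with urine pooled over 24 h. Buprenorphine was given for analgesia. Iron was read by bathophenanthroline colorimetry (535 nm) after acid digestion (65 °C, 4 h) against iron standards.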

Rattus norvegicus [24] = assay: The amount iron excretion in the bile duct-cannulated rats when iron chelator administered subcutaneously at dose 100 mg/kg; format: functional; settings: route subcutaneous; procedure, shortened: as §6
[25] = Compound was determined for their affinity constants(log K2) with Fe(III) complex; format: ADME; procedure, shortened: as §5

## CCOC(Cn1ccc(=O)c(O)c1C)OCC
[1]
  logD: 0.21

## CNC(=O)CCn1ccc(=O)c(O)c1C
[1]
  logD: -1.15

## Cc1c(O)c(=O)ccn1C(CO)CO
[1]
  logD: -1.7

## CNC(=O)CCCn1ccc(=O)c(O)c1C
[1]
  logD: -1.08

## CCc1c(O)c(=O)ccn1CCCO
Rattus norvegicus [2]
  Iron excretion: 634 µg/kg
Rattus norvegicus [3]
  Iron excretion: 265 µg/kg
[1]
  logD: -0.32

## COC(Cn1ccc(=O)c(O)c1C)OC
[1]
  logD: -0.46

## Cc1c(O)c(=O)ccn1CC(C)(C)O
[1]
  logD: -0.77

## C=CCn1ccc(=O)c(O)c1CC
[1]
  logD: 0.47

## CCc1c(O)c(=O)ccn1CCC(=O)O
[4]
  pKa: 3.22
[5]
  pKa: 9.91
[6]
  pKa: 3.12
[7]
  Log K3: 7.9
[8]
  pKa: 9.89
[9]
  Log K1: 16.6
[10]
  pKa: 9.91
[11]
  pKa: 9.89
[12]
  Log K2: 11.4
[13]
  Log beta3: 37
[1]
  logD: -1.6

## COC(=O)CCn1ccc(=O)c(O)c1C
[1]
  logD: -0.77

## CCc1c(O)c(=O)ccn1CCCC(=O)O
[4]
  pKa: 3.42
[5]
  pKa: 9.99
[6]
  pKa: 3.21
[8]
  pKa: 9.89
[10]
  pKa: 9.99
[11]
  pKa: 9.89
[1]
  logD: -1.38

## Cc1nccc(O)c1O
[1]
  logD: -0.5

## CCc1c(O)c(=O)ccn1CCO
Rattus norvegicus [14]
  Iron excretion: 819 µg/kg
[4]
  pKa: 3.34
[5]
  pKa: 9.75
[6]
  pKa: 3.31
[7]
  Log K3: 9.4
[9]
  Log K1: 15.7
Rattus norvegicus [15]
  Iron excretion: 698 µg/kg
[11]
  pKa: 9.77
[16]
  pKa: 9.75
[12]
  Log K2: 11.6
[17]
  pKa: 9.77
[13]
  Log beta3: 36.8
[1]
  logD: -0.66

## Cc1c(O)c(=O)ccn1C(C)C
[1]
  logD: 0.05

## CCNC(=O)CCn1ccc(=O)c(O)c1C
[1]
  logD: -0.82

## CCOCCCn1ccc(=O)c(O)c1C
[1]
  logD: 0.12

## COCCn1ccc(=O)c(O)c1C
[1]
  logD: -0.41

## Cc1c(O)c(=O)ccn1CCN
[1]
  logD: -1.55

## C=CCn1ccc(=O)c(O)c1C
[1]
  logD: 0.03

## CCOC(=O)CCn1ccc(=O)c(O)c1C
[1]
  logD: -0.24

## Cc1c(O)c(=O)ccn1CC(O)CO (stereo unspecified)
Rattus norvegicus [18]
  Iron excretion: 142 µg/kg
Rattus norvegicus [19]
  Dose: 143 mg/kg
Rattus norvegicus [20]
  Iron excretion: 104 µg/kg

## Cc1c(O)c(=O)ccn1CC(C)C
[1]
  logD: 0.65

## CCn1ccc(=O)c(O)c1C
[1]
  logD: -0.31

## CCc1c(O)c(=O)ccn1CCCCO
[1]
  logD: -0.28

## CCCCCn1ccc(=O)c(O)c1C
[1]
  logD: 1.24

## CCCCn1ccc(=O)c(O)c1C
[1]
  logD: 0.7

## Cc1c(O)c(=O)ccn1CCCO
Rattus norvegicus [14]
  Iron excretion: 414 µg/kg
Rattus norvegicus [15]
  Iron excretion: 383 µg/kg
[1]
  logD: […]

## CCc1c(O)c(=O)ccn1CC
[1]
  logD: 0.23

## CCCCCCn1ccc(=O)c(O)c1C
[1]
  logD: 1.89

## CCc1nccc(O)c1O
[1]
  logD: 0.05

## CCc1c(O)c(=O)ccn1CCOC
[1]
  logD: 0.04

## CCOCCCn1ccc(=O)c(O)c1CC
[1]
  logD: 0.72

## CCCn1ccc(=O)c(O)c1CC
[1]
  logD: 0.7

## CCCNC(=O)CCn1ccc(=O)c(O)c1C
[1]
  logD: -0.4

## COCC(C)n1ccc(=O)c(O)c1C (stereo unspecified)
[1]
  logD: -0.26

## Cc1c(O)c(=O)ccn1CCCCO
[1]
  logD: -0.75

## Cc1c(O)c(=O)ccn1CCO
[4]
  pKa: 3.43
[5]
  pKa: 9.72
[6]
  pKa: 3.44
Rattus norvegicus [21]
  Iron excretion: 353 µg/kg
[11]
  pKa: 9.65
[16]
  pKa: 9.72
[17]
  pKa: 9.65
[1]
  logD: -1.1
Rattus norvegicus [22]
  Iron excretion: 272 µg/kg

## Cc1c(O)c(=O)ccn1CCCC(=O)O
[1]
  logD: -2.75

## CCN(C)C(=O)CCn1ccc(=O)c(O)c1C
[1]
  logD: -0.66

## CCN(CC)C(=O)CCn1ccc(=O)c(O)c1C
[1]
  logD: -0.36

## Cc1c(O)c(=O)ccn1CCC(=O)N(C)C
[1]
  logD: -1

## CCc1c(O)c(=O)ccn1C(C)C
[1]
  logD: 0.73

## Cc1c(O)c(=O)ccn1CCC(=O)O
[4]
  pKa: 3.19
[5]
  pKa: 9.51
[6]
  pKa: 3.1
[8]
  pKa: 9.49
[10]
  pKa: 9.51
[11]
  pKa: 9.49
[1]
  logD: -2.92

## Cc1c(O)c(=O)ccn1CCC(=O)NC(C)C
[1]
  logD: -0.47

## CCCCn1ccc(=O)c(O)c1CC
[1]
  logD: 1.22

## CCc1c(O)c(=O)ccn1C
[1]
  logD: -0.21

## Cc1c(O)c(=O)ccn1C [DEFERIPRONE]
Rattus norvegicus [23]
  Iron excretion: 351 µg/kg
[5]
  pKa: 9.64
[7]
  Log K3: 9.8
Rattus norvegicus [24]
  Iron excretion: 292 µg/kg
[9]
  Log K1: 14.9
[1]
  logD: -0.77
[25]
  Log K2: 12.2
